Results: ChEMBL document CHEMBL1129041, “Design of orally active dual inhibitors of neutral endopeptidase and angiotensin-converting enzyme with long duration of action” (J Med Chem, 1996)

Tests used:
[1] = target: T1, Angiotensin-converting enzyme (Rattus norvegicus, UniProt P47820); test: In vitro inhibition of rat angiotensin I converting enzyme
T1 sequence (P47820 whole entry): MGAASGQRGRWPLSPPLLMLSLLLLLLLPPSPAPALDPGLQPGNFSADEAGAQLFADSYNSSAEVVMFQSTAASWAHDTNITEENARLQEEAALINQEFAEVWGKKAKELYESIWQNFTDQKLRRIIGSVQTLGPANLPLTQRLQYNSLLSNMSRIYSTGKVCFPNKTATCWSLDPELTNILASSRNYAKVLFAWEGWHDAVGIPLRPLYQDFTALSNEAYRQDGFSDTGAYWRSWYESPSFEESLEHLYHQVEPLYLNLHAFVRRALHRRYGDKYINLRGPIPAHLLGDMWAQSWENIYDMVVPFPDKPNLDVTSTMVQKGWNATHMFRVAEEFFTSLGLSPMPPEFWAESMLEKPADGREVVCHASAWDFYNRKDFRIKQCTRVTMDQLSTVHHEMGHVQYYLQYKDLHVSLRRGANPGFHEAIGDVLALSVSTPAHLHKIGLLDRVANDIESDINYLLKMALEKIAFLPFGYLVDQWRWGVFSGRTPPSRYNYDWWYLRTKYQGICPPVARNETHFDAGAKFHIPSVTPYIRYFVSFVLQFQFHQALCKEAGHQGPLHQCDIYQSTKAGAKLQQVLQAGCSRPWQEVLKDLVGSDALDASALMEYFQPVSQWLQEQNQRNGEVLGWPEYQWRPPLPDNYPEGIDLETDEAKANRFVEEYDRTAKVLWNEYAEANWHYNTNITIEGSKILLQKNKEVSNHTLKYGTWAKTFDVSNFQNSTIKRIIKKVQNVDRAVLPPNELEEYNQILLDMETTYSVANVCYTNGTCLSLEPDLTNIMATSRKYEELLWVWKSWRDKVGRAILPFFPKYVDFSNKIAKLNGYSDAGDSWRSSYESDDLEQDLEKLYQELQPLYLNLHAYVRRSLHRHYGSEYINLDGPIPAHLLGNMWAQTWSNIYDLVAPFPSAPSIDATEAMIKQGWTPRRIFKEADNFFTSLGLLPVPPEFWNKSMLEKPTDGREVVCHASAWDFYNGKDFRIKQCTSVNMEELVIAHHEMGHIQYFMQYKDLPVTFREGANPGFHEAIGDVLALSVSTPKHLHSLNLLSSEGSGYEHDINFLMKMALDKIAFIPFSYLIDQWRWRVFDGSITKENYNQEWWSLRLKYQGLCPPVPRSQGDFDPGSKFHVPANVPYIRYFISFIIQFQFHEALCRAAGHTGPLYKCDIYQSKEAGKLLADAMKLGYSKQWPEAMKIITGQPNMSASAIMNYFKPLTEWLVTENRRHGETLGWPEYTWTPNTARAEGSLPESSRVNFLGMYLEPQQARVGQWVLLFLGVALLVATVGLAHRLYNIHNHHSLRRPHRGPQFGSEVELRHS
Method in brief: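 ACE purified from rat testis, 0.02 pmol/100 µL final, preincubated 15 min at 37 °C with varying inhibitor in 50 mM Tris-HCl pH 8.0. N-Cbz-Phe-His-Leu added to 0.05 mM final, 15 min; stopped with 2 M NaOH. His-Leu measured fluorimetrically (ex 365, em 495 nm) against a His-Leu calibration curve. IC50 is the mean ± SEM of three experiments in triplicate.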

Neprilysin = target: T2, Neprilysin (Oryctolagus cuniculus, UniProt P08049); test: In vitro inhibition of neutral endopeptidase
T2 sequence (P08049 whole entry): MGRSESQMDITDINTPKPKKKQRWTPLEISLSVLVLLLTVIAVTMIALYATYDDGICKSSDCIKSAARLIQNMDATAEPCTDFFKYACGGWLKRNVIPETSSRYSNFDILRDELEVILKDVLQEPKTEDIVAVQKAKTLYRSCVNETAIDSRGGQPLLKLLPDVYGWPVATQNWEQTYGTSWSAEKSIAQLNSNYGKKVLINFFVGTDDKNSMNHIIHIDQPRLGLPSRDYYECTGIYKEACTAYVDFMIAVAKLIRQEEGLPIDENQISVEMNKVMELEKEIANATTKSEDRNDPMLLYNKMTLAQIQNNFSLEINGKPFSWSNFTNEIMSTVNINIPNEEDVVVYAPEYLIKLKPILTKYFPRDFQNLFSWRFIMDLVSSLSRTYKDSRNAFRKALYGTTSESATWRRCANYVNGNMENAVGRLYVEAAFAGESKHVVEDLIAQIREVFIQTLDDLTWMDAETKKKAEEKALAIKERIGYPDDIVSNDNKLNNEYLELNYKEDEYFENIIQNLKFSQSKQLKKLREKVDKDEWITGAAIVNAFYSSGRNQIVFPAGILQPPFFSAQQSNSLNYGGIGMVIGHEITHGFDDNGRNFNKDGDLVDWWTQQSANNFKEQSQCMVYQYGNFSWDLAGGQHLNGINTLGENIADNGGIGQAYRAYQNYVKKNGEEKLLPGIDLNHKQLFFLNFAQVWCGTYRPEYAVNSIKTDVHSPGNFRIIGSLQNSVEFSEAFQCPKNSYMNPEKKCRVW
Method in brief: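 NEP purified from rabbit kidney, 1 pmol/100 µL final, preincubated 15 min at 25 °C with increasing inhibitor concentrations in 50 mM Tris-HCl pH 7.4. Substrate [3H]-D-Ala2-Leu-enkephalin at 20 nM final, 30 min; stopped with 0.5 M HCl. [3H]Tyr-D-Ala-Gly separated on polystyrene beads and counted by scintillation. IC50 is the mean ± SEM of three independent experiments run in triplicate.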

[2] = target: T3, Neprilysin (Mus musculus) (UniProt Q61391); test: In vivo percent inhibition activity against kidney Neutral endopeptidase 2 hr after oral administration of a dose of 2.6 x 10e-5 mol/kg; format: organism-based
T3 sequence (whole entry): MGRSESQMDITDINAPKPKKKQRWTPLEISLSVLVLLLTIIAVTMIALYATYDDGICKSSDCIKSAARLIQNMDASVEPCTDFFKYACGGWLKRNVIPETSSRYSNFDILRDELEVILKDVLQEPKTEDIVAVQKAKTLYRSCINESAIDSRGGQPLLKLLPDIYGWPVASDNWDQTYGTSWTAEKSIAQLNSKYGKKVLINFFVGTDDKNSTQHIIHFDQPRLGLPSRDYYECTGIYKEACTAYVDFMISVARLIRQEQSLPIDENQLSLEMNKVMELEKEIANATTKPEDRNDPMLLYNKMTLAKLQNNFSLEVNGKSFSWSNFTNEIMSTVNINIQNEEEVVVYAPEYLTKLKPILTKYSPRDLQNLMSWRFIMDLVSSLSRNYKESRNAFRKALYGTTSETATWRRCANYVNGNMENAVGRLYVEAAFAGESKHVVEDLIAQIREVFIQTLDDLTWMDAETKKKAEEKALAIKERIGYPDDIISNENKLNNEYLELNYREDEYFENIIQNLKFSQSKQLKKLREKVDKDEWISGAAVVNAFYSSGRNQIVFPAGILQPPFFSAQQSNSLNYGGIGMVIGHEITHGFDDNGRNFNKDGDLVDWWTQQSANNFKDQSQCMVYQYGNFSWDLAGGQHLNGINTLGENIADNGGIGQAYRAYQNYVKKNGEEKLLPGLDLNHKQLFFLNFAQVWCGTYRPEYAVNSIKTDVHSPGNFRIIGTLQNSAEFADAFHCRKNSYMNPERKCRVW
Method in brief: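 Mice given a single oral dose in 10% ethanol/10% cremophor/80% water; kidneys taken 2 h later and homogenized at 4 °C in 50 mM Tris-HCl pH 7.4. Membrane fraction (100000g) preincubated 5 min at 25 °C with bestatin and captopril, then incubated 10 min with [3H]-D-Ala2-Leu-enkephalin (2 × 10^-8 M). [3H]Tyr-D-Ala-Gly counted; blanks contained 10^-5 M retrothiorphan.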

Structure (SMILES) | IC50 [1] | IC50 (Neprilysin) | inhibition [2]
Cc1ccccc1[C@@H]1CCC(C(=O)O)N1C(=O)CNC(=O)[C@@H](S)Cc1ccccc1 (single isomer, unassigned; 18) | 48 nM | 17 nM | –
Nc1ccc([C@H]2CC[C@@H](C(=O)O)N2C(=O)CNC(=O)[C@@H](S)Cc2ccc(O)cc2)cc1 | 23 nM | 26 nM | –
O=C(NCC(=O)N1[C@@H](c2cccc(O)c2)CC[C@H]1C(=O)O)C(S)Cc1ccc(F)cc1 (some centres not stated) | 3.8 nM | 5.3 nM | –
C[C@H](NC(=O)[C@@H](S)Cc1ccccc1)C(=O)N1[C@@H](c2ccccc2)CC[C@H]1C(=O)O | 45 nM | 10 nM | –
O=C(NCC(=O)N1[C@@H](c2ccccc2O)CC[C@H]1C(=O)O)C(S)Cc1ccc(Cl)cc1 (some centres not stated) | 0.9 nM | 1.2 nM | –
O=C(NCC(=O)N1[C@@H](c2ccccc2O)CC[C@H]1C(=O)O)[C@@H](S)Cc1ccccc1 | 0.5 nM | 1 nM | –
O=C(NCC(=O)N1[C@@H](c2ccccc2)CC[C@H]1C(=O)O)[C@@H](S)Cc1ccc(O)cc1 | 4.2 nM | 3.4 nM | –
Cc1ccccc1[C@@H]1CCC(C(=O)O)N1C(=O)CNC(=O)[C@@H](S)Cc1ccccc1 (single isomer, unassigned; 17) | 33 nM | 8.5 nM | –
O=C(O)c1ccc(CC(S)C(=O)NCC(=O)N2[C@@H](c3ccccc3O)CC[C@H]2C(=O)O)cc1 (some centres not stated) | 5.3 nM | 62 nM | –
Cc1cccc([C@H]2CC[C@@H](C(=O)O)N2C(=O)CNC(=O)[C@@H](S)Cc2ccccc2)c1 | 6.2 nM | 2.3 nM | –
Nc1ccc(C[C@H](S)C(=O)NCC(=O)N2[C@@H](c3ccccc3)CC[C@H]2C(=O)O)cc1 | 3.5 nM | 1.8 nM | –
O=C(NCC(=O)N1[C@@H](c2cccc(O)c2)CC[C@H]1C(=O)O)[C@@H](S)Cc1ccccc1 | 1.5 nM | 2.4 nM | –

Continued by falling IC50 [1], values first:

IC50 [1] | IC50 (Neprilysin) | inhibition [2] | Structure (SMILES)
403 nM | 500 nM | – | NCCCCC(S)C(=O)NCC(=O)N1[C@@H](c2ccccc2)CC[C@H]1C(=O)O (some centres not stated)
112 nM | 25 nM | – | Cc1ccccc1C1CC[C@H](C(=O)O)N1C(=O)CNC(=O)[C@@H](S)Cc1ccccc1 (single isomer, unassigned)
25 nM | 3.2 nM | – | O=C(NCC(=O)N1[C@@H](c2ccccc2)CC[C@H]1C(=O)O)[C@H](S)Cc1ccccc1
12.5 nM | 5.1 nM | – | Cc1ccccc1[C@@H]1CCC(C(=O)O)N1C(=O)CNC(=O)[C@@H](S)Cc1ccc(O)cc1 (single isomer, unassigned)
4.5 nM | 3.4 nM | – | COc1ccccc1[C@H]1CC[C@@H](C(=O)O)N1C(=O)CNC(=O)[C@@H](S)Cc1ccc(O)cc1
3.7 nM | 50 nM | – | CC[C@H](C)C(S)C(=O)NCC(=O)N1[C@@H](c2ccccc2)CC[C@H]1C(=O)O (some centres not stated)
3.2 nM | 4.3 nM | – | O=C(NCC(=O)N1[C@@H](c2cccc(O)c2)CC[C@H]1C(=O)O)[C@@H](S)Cc1cccc(O)c1
3.1 nM | 1.5 nM | – | Cc1cccc(C2CCC(C(=O)O)N2C(=O)CNC(=O)[C@@H](S)Cc2ccc(O)cc2)c1 (some centres not stated)
2.2 nM | 2.5 nM | – | COc1ccc(C[C@H](S)C(=O)NCC(=O)N2[C@@H](c3ccccc3OC)CC[C@H]2C(=O)O)cc1
0.46 nM | 6.36 nM | 25% | O=C(NCC(=O)N1[C@@H](c2ccc(O)cc2)CC[C@H]1C(=O)O)[C@@H](S)Cc1ccc(O)cc1
0.42 nM | 2.2 nM | – | COc1ccc(C[C@H](S)C(=O)NCC(=O)N2[C@@H](c3ccccc3O)CC[C@H]2C(=O)O)cc1
